# Laboratory results from PMC3229844 (Chemmedchem, 2011).
# Like-named read-outs stand apart in the source and are kept apart here. Square brackets hold non-standard residues; d marks the D form. Side chains are listed from the residue outwards. Peptide text beside a SMILES is read from it. * marks the point of attachment. DOTA = O=C(O)CN1CCN(CC(=O)O)CCN(CC(=O)*)CCN(CC(=O)O)CC1; 2Nal = N[C@@H](Cc1ccc2ccccc2c1)C(=O)O; dNMeOrn = CN[C@H](CCCN)C(=O)O; 4Amb = NCc1ccc(C(=O)O)cc1
# What was measured:
# [1] = biological target: T1, CXCR4 (Homo sapiens, UniProt P61073); type: binding; conditions: Table 1; mean±SD of three experiments except values greater than 100 nM
# [2] = biological target: T1, CXCR4; conditions: value taken from the literature; cited from earlier work
# [3] = system: OH-1 human small-cell lung cancer xenografts; test: Biodistribution of [68Ga]2 c in OH1 tumor-bearing nude mice; type: in vivo
# Method in brief: (§1)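 Tracer: 68Ga-labeled test compound, given alone or co-injected with 50 μg competitor, in nude mice bearing OH-1 human small-cell lung cancer xenografts. Animals were sampled at 60 and 120 min post-injection. Organ and tumour activity was expressed as %ID g−1, and tumour/muscle ratios were derived.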
# [4] = as above; type: in vivo; conditions: nude, mouse, tumor / muscle, total radioactivity, Tumor/Muscle ratio, Blockade, 1 h p.i. (n=4), in the presence of 50 μg cyclo-(D-Tyr 1-Arg 2-Arg 3-Nal 4-Gly 5), OH1 mice
# Method in brief: as §1
# [5] = system: OH-1 human small-cell lung cancer xenografts; test: PET imaging of CXCR4 expression in tumor-bearing nude mice; type: in vivo
# [6] = 1 h p.i. (n=4), in the presence of 50 μg cyclo-(D-Tyr 1-Arg 2-Arg 3-Nal 4-Gly 5), OH1 mice
# T1 sequence (P61073 whole entry): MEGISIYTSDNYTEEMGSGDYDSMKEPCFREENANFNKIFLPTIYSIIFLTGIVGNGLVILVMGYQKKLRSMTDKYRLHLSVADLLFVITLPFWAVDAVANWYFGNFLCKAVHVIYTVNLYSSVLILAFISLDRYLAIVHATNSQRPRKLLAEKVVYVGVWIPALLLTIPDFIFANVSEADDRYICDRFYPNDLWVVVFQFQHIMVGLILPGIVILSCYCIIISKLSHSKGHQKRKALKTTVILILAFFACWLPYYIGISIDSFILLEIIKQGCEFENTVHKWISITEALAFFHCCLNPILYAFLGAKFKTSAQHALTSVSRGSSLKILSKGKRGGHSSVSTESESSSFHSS
molecule,measurement,setting,value
CN1C(=O)[C@@H](Cc2ccc(O)cc2)NC(=O)CNC(=O)[C@H](Cc2ccc3ccccc3c2)NC(=O)[C@H](CCCNC(=N)N)NC(=O)[C@H]1CCCNC(=O)c1ccc(CNC(=O)CN2CCN(CC(=O)O)CCN(CC(=O)O)CCN(CC(=O)O)CC2)cc1 [2 b] (cyclo([dY][dNMeOrn]([4Amb-DOTA])R[2Nal]G)),IC50,[1],0.044 ± 0.004 µM
cyclo-(-D-Tyr 1-Arg 2-Arg 3-Nal 4-Gly 5) [1 a],IC50,[2],0.0043 ± 0.0012 µM
"CN1C(=O)[C@@H](Cc2ccc(O)cc2)NC(=O)CNC(=O)[C@H](Cc2ccc3ccccc3c2)NC(=O)[C@H](CCCNC(=N)N)NC(=O)[C@H]1CCCNC(=O)c1ccc(CNC(=O)CN2CCN(CC(=O)O)CCN(CC(=O)O)CCN(CC(=O)O)CC2)cc1 [[^68Ga]2 c, metal not drawn] (cyclo([dY][dNMeOrn]([4Amb-DOTA])R[2Nal]G))","Blockade, Adrenal glands",[3]; [6],0.87±0.32 %ID g^−1
same,"Blockade, Blood",[3]; [6],2.50±0.64 %ID g^−1
same,"Blockade, Heart",[3]; [6],1.38±0.52 %ID g^−1
same,"Blockade, Intestine",[3]; [6],1.00±0.32 %ID g^−1
same,"Blockade, Kidney",[3]; [6],7.19±1.83 %ID g^−1
same,"Blockade, Liver",[3]; [6],2.27±0.59 %ID g^−1
same,"Blockade, Lung",[3]; [6],3.25±1.06 %ID g^−1
same,"Blockade, Muscle",[3]; [6],0.58±0.21 %ID g^−1
same,"Blockade, Pancreas",[3]; [6],0.75±0.19 %ID g^−1
same,"Blockade, Spleen",[3]; [6],1.03±0.40 %ID g^−1
same,"Blockade, Stomach",[3]; [6],1.40±0.30 %ID g^−1
same,"Blockade, Tumor",[3]; [6],1.88±0.30 %ID g^−1
same,"Biodistribution, Adrenal glands","[3]; 1 h p.i. (n=8), OH1 mice",0.83±0.55 %ID g^−1
same,"Biodistribution, Blood","[3]; 1 h p.i. (n=8), OH1 mice",1.08±0.27 %ID g^−1
same,"Biodistribution, Heart","[3]; 1 h p.i. (n=8), OH1 mice",0.60±0.16 %ID g^−1
same,"Biodistribution, Intestine","[3]; 1 h p.i. (n=8), OH1 mice",0.45±0.11 %ID g^−1
same,"Biodistribution, Kidney","[3]; 1 h p.i. (n=8), OH1 mice",3.06±0.63 %ID g^−1
same,"Biodistribution, Liver","[3]; 1 h p.i. (n=8), OH1 mice",1.85±0.24 %ID g^−1
same,"Biodistribution, Lung","[3]; 1 h p.i. (n=8), OH1 mice",1.41±0.26 %ID g^−1
same,"Biodistribution, Muscle","[3]; 1 h p.i. (n=8), OH1 mice",0.38±0.09 %ID g^−1
same,"Biodistribution, Pancreas","[3]; 1 h p.i. (n=8), OH1 mice",0.30±0.07 %ID g^−1
same,"Biodistribution, Spleen","[3]; 1 h p.i. (n=8), OH1 mice",0.69±0.09 %ID g^−1
same,"Biodistribution, Stomach","[3]; 1 h p.i. (n=8), OH1 mice",0.72±0.26 %ID g^−1
same,"Biodistribution, Tumor","[3]; 1 h p.i. (n=8), OH1 mice",6.16±1.16 %ID g^−1
same,tumor to organ ratios,[3]; 1 h post-injection,High tumor to organ ratios
same,"Biodistribution, Adrenal glands","[3]; 2 h p.i. (n=3), OH1 mice",0.50±0.15 %ID g^−1
same,"Biodistribution, Blood","[3]; 2 h p.i. (n=3), OH1 mice",0.58±0.14 %ID g^−1
same,"Biodistribution, Heart","[3]; 2 h p.i. (n=3), OH1 mice",0.29±0.10 %ID g^−1
same,"Biodistribution, Intestine","[3]; 2 h p.i. (n=3), OH1 mice",0.36±0.04 %ID g^−1
same,"Biodistribution, Kidney","[3]; 2 h p.i. (n=3), OH1 mice",2.07±0.46 %ID g^−1
same,"Biodistribution, Liver","[3]; 2 h p.i. (n=3), OH1 mice",1.48±0.31 %ID g^−1
same,"Biodistribution, Lung","[3]; 2 h p.i. (n=3), OH1 mice",2.85±2.69 %ID g^−1
same,"Biodistribution, Muscle","[3]; 2 h p.i. (n=3), OH1 mice",0.28±0.17 %ID g^−1
same,"Biodistribution, Pancreas","[3]; 2 h p.i. (n=3), OH1 mice",0.21±0.02 %ID g^−1
same,"Biodistribution, Spleen","[3]; 2 h p.i. (n=3), OH1 mice",0.65±0.25 %ID g^−1
same,"Biodistribution, Stomach","[3]; 2 h p.i. (n=3), OH1 mice",0.46±0.12 %ID g^−1
same,"Biodistribution, Tumor","[3]; 2 h p.i. (n=3), OH1 mice",4.63±1.54 %ID g^−1
same,tissue to tissue ratio at 1 h,[4],3.45 ± 1.45
same,tumor uptake on co-injection of competitor,[5]; co-injection of 50 μg AMD3100 per mouse (data not shown),significantly reduced
same,tumor uptake on co-injection of competitor,[5]; co-injection of 50 μg cyclo-(-D-Tyr 1-Arg 2-Arg 3-Nal 4-Gly 5) per mouse,significantly reduced
same,accumulation in CXCR4-expressing tumors,[5]; nude mice bearing OH-1 human small-cell lung cancer xenografts,accumulated in high levels
